Screening results: PubChem BioAssay, several laboratories
FXIa inh 1536 – blocks human coagulation factor XIa protease activity; P03951; purified FXIa, Boc-Glu-Ala-Arg-AMC fluorogenic substrate; inhibition, % at 5 µM; actives 0.14% (n = 220,000); AID 798;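 active = inhibition of at least 40%; inactive = inhibition below 40%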;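 also: fluorescence of freed AMC excited at 355 nm; 0% = enzyme without compound and 100% = no enzyme blank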
FXIIa inh 1536 – inhibitors of human coagulation factor XIIa | P00748 | purified FXIIa, Boc-QGR-AMC fluorogenic substrate, 2 h | inhibition, % at 5 µM | actives 0.3% (n = 220,000) | AID 800; in the data active = inhibition above about 40%;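 also: 0% = enzyme with no compound and 100% = blank without enzyme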
KLK5 inh – blocks human kallikrein 5 protease activity; Q9Y337; recombinant hK5, fluorogenic AMC substrate cleavage; inhibition, % at 5 µM; actives 0.59% (n = 210,000); AID 873;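 active = inhibition of 40% or more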;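 also: 0% = enzyme controls without compound and 100% = no-enzyme blanks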
Target sequence (Q9Y337 67-293 limits assumed): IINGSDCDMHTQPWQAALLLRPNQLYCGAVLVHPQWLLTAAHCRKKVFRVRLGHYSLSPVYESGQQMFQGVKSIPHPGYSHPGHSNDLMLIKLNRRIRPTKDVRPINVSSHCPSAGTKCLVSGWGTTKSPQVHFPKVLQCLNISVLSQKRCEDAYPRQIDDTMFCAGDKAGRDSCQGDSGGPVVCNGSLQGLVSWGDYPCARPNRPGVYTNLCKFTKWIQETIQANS
thrombin 1536 – inhibitors of human thrombin; P00734; alpha-thrombin, Boc-VPR-AMC fluorogenic substrate cleavage; inhibition, % at 5 µM; actives 0.26% (n = 220,000); AID 1046;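 active = inhibition at or above 40%; inactive = inhibition below 40%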;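 also: 0% = enzyme with no compound and 100% = wells without enzyme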
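System: Human alpha-thrombin protein | Medium: pH 7.5 Tris (50 mM) with NaCl 150 mM, Tween 20 0.05% | Times: Enzyme reaction carried out at room temperature | Detection: AMC fluorescence, 355/460 nm | Evaluation: Percent inhibition scaled between no-compound controls and no-enzyme blanks | Benchmarks: Enzyme without compound as high, wells lacking enzyme as low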
Wee1 stabilizer – blocks degradation of human Wee1 kinase; reporter increase, % at 5 µM; AID 1321; actives 1.2% (n = 220,000); HeLa Luc-Wee1K328M stability, luciferase luminescence; 100% = proteasome inhibitor MG132 effect;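 active = activation above the mean of all tested compounds plus 3 SD, set per screening run, cut at about 8.8% in these data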;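 also: cells exposed to compound for 20 h before luminescence read; 0% = DMSO alone and 100% = MG132 at 30 µM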
Starred values were filed as active, the others as inactive; x = no result given. In the library only some 2.2% were active in any assay of this set; here they are far more common.

SMILES	FXIa inh 1536	FXIIa inh 1536	KLK5 inh	thrombin 1536	Wee1 stabilizer
Cn1nnnc1SCc1ccc(Cl)cc1	-21	8	0	-1	13*
COc1ccccc1N1C(=O)CC(Sc2n[nH]c(-c3cccc(C)c3)n2)C1=O (stereo not given)	8	24	-32	-3	2
CCOC(=O)N1CCC(NC(=O)CCC(=O)N2CCOc3ccc(C)cc32)CC1	2	16	-3	2	10*
COc1cc(S(=O)(=O)N2CCOCC2)ccc1NC(=O)COC(=O)c1ccccn1	2	8	-13	70*	3
O=C1CSC(=S)N1N=C1CCCCCC1	-3	0	-55	-8	13*
CCOC(=O)c1cnc(-c2ccccc2)nc1N	-3	4	-13	-11	2
COc1ccc(-n2c(C)cc(-c3cn4cccc(C)c4n3)c2C)cc1	-4	3	-12	1	8.8*
O=c1oc2ccccc2cc1NCc1ccccc1O	-6	3	31	-5	8.9*
CN(NS(=O)(=O)c1ccc(Cl)cc1)c1nc(C(F)(F)F)nc2ccccc12	-1	8	4	-7	3
COc1ccc(S(=O)(=O)N2CC(O)CC2C(=O)Nc2cccnc2)cc1 (stereo not given)	-5	1	-6	-5	-3
Clc1ccc2[nH]cc(-c3nnnn3-c3ccc4ccccc4c3)c2c1	19	19	-36	-10	1
O=C(N/N=C/c1cccc2nccnc12)c1ccncc1	-8	7	-9	1	9.8*
Nc1ccnc(Oc2ccc(F)cc2)c1	6	12	-2	6	5
COc1ccc(C(=O)NC=C2C(=O)OC(C)(C)OC2=O)cc1	8	9	3	2	-2
c1ccc(-n2ncc3c(NCC4CCCO4)ncnc32)cc1 (stereo not given)	-2	5	-18	2	-1
Cc1ccc(NC(=O)C2CCN(S(C)(=O)=O)CC2)cc1	13	26	49*	9	0
CCCCCOCC(O)CCC(=O)NN (stereo not given)	-7	-2	1	-3	0
C=CCOC(=O)c1c(C)nc2cc3c(cc2c1C)OCO3	2	8	44*	16	1
Cn1c(SCC(=O)N2CCCC2)nc2cccnc21	2	10	-5	0	-1
S=C(Nc1ccc(Nc2ccccc2)cc1)N1CCN(c2ncccn2)CC1	-7	x	-5	-5	0
COc1ccc(S(=O)(=O)N2CCOCC2)cc1NC(=O)COC(=O)C1=COCCO1	4	16	8	10	-2
COCC1CCN(Cc2cn[nH]c2-c2ccc(OC)c(F)c2)C1 (stereo not given)	4	8	1	2	2
Fc1ccccc1CSc1nc2ncccc2[nH]1	2	7	-5	-7	10*
COc1cc(Cl)ccc1NC(=O)COc1ccccc1C(=O)NN	-7	-1	-6	-5	-1
CN1CCN(C(=O)c2ccc(C(F)(F)F)cc2)CC1	28	24	46*	25	-1
SMILES	FXIa inh 1536	FXIIa inh 1536	KLK5 inh	thrombin 1536	Wee1 stabilizer
Cn1cc(C(=O)NCc2ccc(F)cc2)c(=O)c2cc(S(=O)(=O)N3CCCCC3)ccc21	-6	0	-9	3	-1
Cc1cc(Oc2ccc(-c3nnc(-c4ccccc4)o3)cc2[N+](=O)[O-])ccc1Cl	20	25	43*	18	0
O=C1/C(=C/c2ccncc2)SC(=S)N1Nc1ccccc1	1	4	-1	-2	0
Cc1ccc(C(=O)Nc2ccc3cn[nH]c3c2)cc1S(=O)(=O)N1CCOCC1	3	11	x	3	9.7*
Clc1ccc(/C=N/NC2=Nc3cccc4cccc2c34)cc1	5	3	-3	-2	-4
O=C(O)COc1ccc(/C=N/NC(=O)Cc2ccc(Cl)cc2)cc1	0	5	-3	3	-1
CCOC(=O)C1(C)C=C(Nc2cccc(OC)c2)C(=O)N1c1ccccc1 (stereo not given)	22	21	44*	28	2
O=c1c2ccccc2nnn1CSc1nnc(COc2ccc(Cl)cc2)n1Cc1ccco1	1	19	48*	1	-2
Cn1nnnc1SCc1ccc(CSc2nnnn2C)cc1	-1	x	-1	-2	0
